Starred links: 1 amine or outer side, 2 acyl side, 3 side chain; linkers in the order of their positions; H or OH if unused. Positions of bridges follow the written chain, without caps; N, C: chain ends. Non-standard residues stand in square brackets, D forms with d. Residues, ends and D or L forms follow the SMILES beside them. *: point of attachment. Cys(CH2CO)(S-oxide,Ss) = O=C([C@H](C[S@+]([O-])CC(=O)[*:3])N[*:1])[*:2]; X1 = O=C(O)CCc1cc(C[C@H](N[*:1])C(=O)[*:2])ccc1O; Tyr(3-NH2) = Nc1cc(C[C@H](N)C(=O)O)ccc1O; X2 = C[C@](CCCC(=O)O)(N[*:1])C(=O)[*:2]; Gla = N[C@@H](CC(C(=O)O)C(=O)O)C(=O)O; Fmoc = O=C(OCC1c2ccccc2-c2ccccc21)*; αMehGlu = C[C@](N)(CCCC(=O)O)C(=O)O; αMeE = C[C@](N)(CCC(=O)O)C(=O)O; Aad = N[C@@H](CCCC(=O)O)C(=O)O; αMeD = C[C@](N)(CC(=O)O)C(=O)O; Ac6c = NC1(C(=O)O)CCCCC1; Ava = NCCCCC(=O)O
Assays:
[1] = biological target: Growth factor receptor-bound protein 2 (Homo sapiens, UniProt P62993); assay: Binding affinity to recombinant Grb2 SH2 domain by surface plasmon resonance analysis
Outline: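 Competition SPR: inhibitor mixed with recombinant Grb2 SH2 protein, with equilibrium binding measured to immobilized biotinyl-DDPS-pY-VNVQ (SHC pTyr317 phosphopeptide) on a streptavidin SA chip. Run in pH 7.4 PBS with 0.01% P-20 surfactant. IC50 is the concentration giving half-maximal competition, as the mean of at least two independent experiments with standard deviation.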

MDA-MB-453 = assay: Antiproliferative activity against human MDA-MB-453 cells expressing erbB-2 after 4 days by WST-8 assay; format: functional, cell-based; conditions: MDA-MB-453, 96 h
Outline: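 MDA-MB-453 cells (erbB-2 overexpressing) seeded at (3-4) × 10^3 cells/well with a range of inhibitor concentrations, incubated 4 days. WST-8 added to 10% final, 2-3 h at 37 °C, absorbance read at 450 nm. IC50 is the concentration giving 50% growth inhibition, taken against untreated DMSO-control absorbance.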

IC50 [1] | IC50 (MDA-MB-453) | SMILES
18 µM | – | CC(C)C[C@@H]1NC(=O)[C@H](CCCC(=O)O)NC(=O)C[S@@+]([O-])C[C@@H](C(N)=O)NC(=O)CCCCNC(=O)[C@H](CC(N)=O)NC(=O)[C@](C)(CCC(=O)O)NC(=O)[C@H](Cc2ccc(O)cc2)NC1=O
30.5 µM | – | CC(C)C[C@@H]1NC(=O)[C@H](CCCC(=O)O)NC(=O)C[S@@+]([O-])C[C@@H](C(N)=O)NC(=O)CCCCNC(=O)[C@H](CC(N)=O)NC(=O)[C@@](C)(CCC(=O)O)NC(=O)[C@H](Cc2ccc(O)cc2)NC1=O
168 µM | – | C[C@@](CCC(=O)O)(NC(=O)[C@H](Cc1ccc(O)c(CCC(=O)O)c1)NC(=O)OCC1c2ccccc2-c2ccccc21)C(=O)N[C@@H](CC(N)=O)C(N)=O
60.5 µM | – | CC(C)C[C@@H]1NC(=O)[C@H](CCCC(=O)O)NC(=O)CSC[C@@H](C(N)=O)NC(=O)CCCCNC(=O)[C@H](CC(N)=O)NC(=O)[C@@](C)(CCC(=O)O)NC(=O)[C@H](Cc2ccc(O)cc2)NC1=O
70 µM | – | CC(C)C[C@@H]1NC(=O)[C@H](CCCC(=O)O)NC(=O)CSC[C@@H](C(N)=O)NC(=O)CCCCNC(=O)[C@H](CC(N)=O)NC(=O)[C@](C)(CCC(=O)O)NC(=O)[C@H](Cc2ccc(O)cc2)NC1=O
5.8 µM | – | CC(C)C[C@H](NC(=O)[C@H](CCCC(=O)O)NC(=O)OCC1c2ccccc2-c2ccccc21)C(=O)N[C@@H](Cc1ccc(O)c(N)c1)C(=O)NC1(C(=O)N[C@@H](CC(N)=O)C(N)=O)CCCCC1 (Fmoc-[Aad]L[Tyr(3-NH2)][Ac6c]N-NH2)
5.6 µM | 14 µM | CC(C)C[C@H](NC(=O)[C@H](CCCC(=O)O)NC(=O)OCC1c2ccccc2-c2ccccc21)C(=O)N[C@@H](Cc1ccc(O)c(CCC(=O)O)c1)C(=O)N[C@@](C)(CCC(=O)O)C(=O)N[C@@H](CC(N)=O)C(N)=O (Fmoc-[Aad]L[X1][αMeE]N-NH2)
2.5 µM | 52 µM | CC(C)C[C@H](NC(=O)[C@H](CC(C(=O)O)C(=O)O)NC(=O)OCC1c2ccccc2-c2ccccc21)C(=O)N[C@@H](Cc1ccc(O)c(N)c1)C(=O)NC1(C(=O)N[C@@H](CC(N)=O)C(N)=O)CCCCC1 (Fmoc-[Gla]L[Tyr(3-NH2)][Ac6c]N-NH2)
4.4 µM | 55 µM | CC(C)C[C@H](NC(=O)[C@H](CC(C(=O)O)C(=O)O)NC(=O)OCC1c2ccccc2-c2ccccc21)C(=O)N[C@@H](Cc1ccc(O)c(N)c1)C(=O)N[C@@](C)(CCC(=O)O)C(=O)N[C@@H](CC(N)=O)C(N)=O (Fmoc-[Gla]L[Tyr(3-NH2)][αMeE]N-NH2)
> 1000 µM | – | CC(C)C[C@H](NC(=O)[C@@](C)(CCCC(=O)O)NC(=O)OCC1c2ccccc2-c2ccccc21)C(=O)N[C@@H](Cc1ccc(O)cc1)C(=O)NC1(C(=O)N[C@@H](CC(N)=O)C(N)=O)CCCCC1 (Fmoc-[X2]LY[Ac6c]N-NH2)
700 µM | – | CC(C)C[C@H](NC(=O)[C@@](C)(CCCC(=O)O)NC(=O)OCC1c2ccccc2-c2ccccc21)C(=O)N[C@@H](Cc1ccc(O)c(N)c1)C(=O)NC1(C(=O)N[C@@H](CC(N)=O)C(N)=O)CCCCC1 (Fmoc-[X2]L[Tyr(3-NH2)][Ac6c]N-NH2)
118 µM | – | CC(C)C[C@H](NC(=O)[C@](C)(CCCC(=O)O)NC(=O)OCC1c2ccccc2-c2ccccc21)C(=O)N[C@@H](Cc1ccc(O)cc1)C(=O)NC1(C(=O)N[C@@H](CC(N)=O)C(N)=O)CCCCC1 (Fmoc-[αMehGlu]LY[Ac6c]N-NH2)
3.9 µM | 29 µM | CC(C)C[C@H](NC(=O)[C@](C)(CCCC(=O)O)NC(=O)OCC1c2ccccc2-c2ccccc21)C(=O)N[C@@H](Cc1ccc(O)c(N)c1)C(=O)NC1(C(=O)N[C@@H](CC(N)=O)C(N)=O)CCCCC1 (Fmoc-[αMehGlu]L[Tyr(3-NH2)][Ac6c]N-NH2)
19 µM | – | CC(C)C[C@H](NC(=O)[C@@H](N)CC(C(=O)O)C(=O)O)C(=O)N[C@@H](Cc1ccc(O)c(N)c1)C(=O)N[C@@](C)(CCC(=O)O)C(=O)N[C@@H](CC(N)=O)C(N)=O (H-[Gla]L[Tyr(3-NH2)][αMeE]N-NH2)
77 µM | – | CC(C)C[C@@H]1NC(=O)[C@H](CCCC(=O)O)NC(=O)C[S@@+]([O-])C[C@@H](C(N)=O)NC(=O)CCCCNC(=O)[C@H](CC(N)=O)NC(=O)C2(CCCCC2)NC(=O)[C@H](Cc2ccc(O)cc2)NC1=O ([Aad]LY[Ac6c]N[Ava][Cys(CH2CO)(S-oxide,Ss)]-NH2; lactam N-7)
30.5 µM | – | CC(C)C[C@@H]1NC(=O)[C@H](CCCC(=O)O)NC(=O)C[S@@+]([O-])C[C@@H](C(N)=O)NC(=O)CCCCNC(=O)[C@H](CC(N)=O)NC(=O)[C@](C)(CC(=O)O)NC(=O)[C@H](Cc2ccc(O)cc2)NC1=O ([Aad]LY[αMeD]N[Ava][Cys(CH2CO)(S-oxide,Ss)]-NH2; lactam N-7)
17 µM | – | CC(C)C[C@@H]1NC(=O)[C@H](CCCC(=O)O)NC(=O)C[S@@+]([O-])C[C@@H](C(N)=O)NC(=O)CCCCNC(=O)[C@H](CC(N)=O)NC(=O)[C@](C)(CCCC(=O)O)NC(=O)[C@H](Cc2ccc(O)cc2)NC1=O ([Aad]LY[αMehGlu]N[Ava][Cys(CH2CO)(S-oxide,Ss)]-NH2; lactam N-7)
8.1 µM | – | CC(C)C[C@@H]1NC(=O)[C@H](CCCC(=O)O)NC(=O)C[S@@+]([O-])C[C@@H](C(N)=O)NC(=O)CCCCNC(=O)[C@H](CC(N)=O)NC(=O)[C@](C)(CCC(=O)O)NC(=O)[C@H](Cc2ccc(O)c(N)c2)NC1=O ([Aad]L[Tyr(3-NH2)][αMeE]N[Ava][Cys(CH2CO)(S-oxide,Ss)]-NH2; lactam N-7)
1.15 µM | 12 µM | CC(C)C[C@@H]1NC(=O)[C@H](CC(C(=O)O)C(=O)O)NC(=O)C[S@@+]([O-])C[C@@H](C(N)=O)NC(=O)CCCCNC(=O)[C@H](CC(N)=O)NC(=O)[C@](C)(CCCC(=O)O)NC(=O)[C@H](Cc2ccc(O)c(N)c2)NC1=O ([Gla]L[Tyr(3-NH2)][αMehGlu]N[Ava][Cys(CH2CO)(S-oxide,Ss)]-NH2; lactam N-7)
108 µM | – | CC(C)C[C@@H]1NC(=O)[C@H](CCCC(=O)O)NC(=O)CSC[C@@H](C(N)=O)NC(=O)CCCCNC(=O)[C@H](CC(N)=O)NC(=O)[C@](C)(CC(=O)O)NC(=O)[C@H](Cc2ccc(O)cc2)NC1=O ({CH2CO}-[Aad]LY[αMeD]N[Ava]C-NH2; thioether N-7)
60.7 µM | – | CC(C)C[C@@H]1NC(=O)[C@H](CCCC(=O)O)NC(=O)CSC[C@@H](C(N)=O)NC(=O)CCCCNC(=O)[C@H](CC(N)=O)NC(=O)[C@](C)(CCCC(=O)O)NC(=O)[C@H](Cc2ccc(O)cc2)NC1=O ({CH2CO}-[Aad]LY[αMehGlu]N[Ava]C-NH2; thioether N-7)
17 µM | – | CC(C)C[C@@H]1NC(=O)[C@H](CCCC(=O)O)NC(=O)CSC[C@@H](C(N)=O)NC(=O)CCCCNC(=O)[C@H](CC(N)=O)NC(=O)[C@](C)(CCC(=O)O)NC(=O)[C@H](Cc2ccc(O)c(N)c2)NC1=O ({CH2CO}-[Aad]L[Tyr(3-NH2)][αMeE]N[Ava]C-NH2; thioether N-7)
9.5 µM | – | CC(C)C[C@@H]1NC(=O)[C@H](CC(C(=O)O)C(=O)O)NC(=O)CSC[C@@H](C(N)=O)NC(=O)CCCCNC(=O)[C@H](CC(N)=O)NC(=O)[C@](C)(CCCC(=O)O)NC(=O)[C@H](Cc2ccc(O)c(N)c2)NC1=O ({CH2CO}-[Gla]L[Tyr(3-NH2)][αMehGlu]N[Ava]C-NH2; thioether N-7)

SMILES | IC50 [1] | IC50 (MDA-MB-453)
C[C@@](CCC(=O)O)(NC(=O)[C@@H](N)Cc1ccc(O)c(CCO)c1)C(=O)N[C@@H](CC(N)=O)C(N)=O | 290 µM | –

Reference: ChEMBL document CHEMBL1140171, “Synthesis and utilization of chiral alpha-methylated alpha-amino acids with a carboxyalkyl side chain in the design of novel Grb2-SH2 peptide inhibitors free of phosphotyrosine” (J Med Chem, 2008)
